The subject of data set [1] is Rattus norvegicus. In words: Inhibition of plasma testosterone levels in Sprague-Dawley rat at 9.8 uM, sc by enzyme-linked immunosorbent assay. The class given is functional. The essentials:
(§1)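 Intact adult male Sprague-Dawley rats (275–310 g, 3 per group) received subcutaneous mini-pumps for seven days. Solutions were in 1:3 DMSO/water: 19.6 μM (~0.66 nM/day/kg), or 9.8 μM (~0.33 nM/day/kg). Sham-operated controls. Plasma was sampled on days 3–7 and testosterone measured by ELISA. Values are means of days 4–7.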

In data set [2] the test system is Rattus norvegicus. Briefly: Inhibition of plasma testosterone levels in Sprague-Dawley rat at 19.6 uM, sc by enzyme-linked immunosorbent assay. It is filed as functional. Summed up: as §1
A short description of data set [3]: Solubility in 5% mannitol. The class given is physicochemical.
For data set [4], the target named is T1, Gonadotropin-releasing hormone receptor (Rattus norvegicus, UniProt P30969).
T1 sequence (P30969 whole entry): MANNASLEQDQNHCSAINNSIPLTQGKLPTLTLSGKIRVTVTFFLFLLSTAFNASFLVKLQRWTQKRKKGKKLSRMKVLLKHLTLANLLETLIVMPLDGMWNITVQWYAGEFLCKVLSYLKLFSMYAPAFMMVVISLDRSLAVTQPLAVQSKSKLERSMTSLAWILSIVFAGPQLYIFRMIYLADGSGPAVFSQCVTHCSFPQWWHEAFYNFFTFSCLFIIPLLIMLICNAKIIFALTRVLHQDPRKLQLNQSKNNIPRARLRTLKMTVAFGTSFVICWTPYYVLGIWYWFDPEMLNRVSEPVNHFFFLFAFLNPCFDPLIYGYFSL
Briefly: Antagonist activity at rat GnRHR expressed in HEK293 cells assessed as inhibition of GnRH-induced luciferase response by reporter gene assay. It is filed as functional, cell-based. Summed up:
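Rat GnRHR stably expressed in HEK293 cells, transiently transfected with an NFAT-responsive luciferase reporter, plated after 16 h and assayed next day. Compound in 1% DMSO was given 10 min before 1 nM GnRH (final), ≥5 h at 37 °C, then luminescence. Duplicates at 11 half-log concentrations. IC50 by four-parameter logistic fit, geometric mean of ≥2 experiments.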

Data set [5] is described as follows: Ratio of IC50 for rat GnRHR to IC50 for human GnRHR in HEK293 cells. The class given is functional.
In data set [6] the target is T2, Gonadotropin-releasing hormone receptor (Homo sapiens, UniProt P30968).
T2 sequence (P30968 whole entry): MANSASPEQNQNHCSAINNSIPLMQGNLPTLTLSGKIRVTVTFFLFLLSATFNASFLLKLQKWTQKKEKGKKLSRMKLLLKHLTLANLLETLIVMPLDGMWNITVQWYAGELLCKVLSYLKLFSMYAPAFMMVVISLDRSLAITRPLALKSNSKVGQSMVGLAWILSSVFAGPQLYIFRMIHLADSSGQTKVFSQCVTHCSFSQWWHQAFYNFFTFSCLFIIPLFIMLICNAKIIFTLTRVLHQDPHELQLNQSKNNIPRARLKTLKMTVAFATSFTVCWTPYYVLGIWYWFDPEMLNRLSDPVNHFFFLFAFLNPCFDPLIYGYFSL
In words: Antagonist activity at human GnRHR expressed in HEK293 cells assessed as inhibition of GnRH-induced luciferase response by reporter gene assay. The class given is functional, cell-based. The essentials: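 HEK293 cells stably expressing cloned human GnRHR and an LH alpha-subunit-promoter luciferase reporter, plated overnight. Compound in 1% DMSO was added 10 min before GnRH (1 nM final), then ≥5 h at 37 °C, 5% CO2, then luminescence. 11 half-log concentrations in duplicate. IC50 from four-parameter logistic fit, reported as geometric mean of ≥2 experiments.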
(In general: Reporter assays use an easily measured gene product as a stand-in for the process of interest.)

Starred links: 1 amine or outer side, 2 acyl side, 3 side chain; linkers in the order of their positions; H or OH if unused. Non-standard residues stand in square brackets, D forms with d. Residues, ends and D or L forms follow the SMILES beside them. Phe(4-NH(5-NH2triazol-3-yl)) = Nc1nc(Nc2ccc(C[C@H](N)C(=O)O)cc2)n[nH]1; X1 = Nc1nc(Nc2ccc(C[C@@H](N[*:1])C(=O)[*:2])cc2)n[nH]1; dPhe(4-Cl) = N[C@H](Cc1ccc(Cl)cc1)C(=O)O; d2Nal = N[C@H](Cc1ccc2ccccc2c1)C(=O)O; Lys(iPr) = CC(C)NCCCC[C@H](N)C(=O)O; d3Pal = N[C@H](Cc1cccnc1)C(=O)O

One may read the solubility as how much of the substance goes into solution per volume. Lower therefore signals a poorly soluble substance. What is called IC50 is the midpoint of a concentration-inhibition curve. Turning to `CC(=O)N[C@H](Cc1ccc2ccccc2c1)C(=O)N[C@H](Cc1ccc(Cl)cc1)C(=O)N[C@H](Cc1cccnc1)C(=O)N[C@@H](CO)C(=O)N[C@@H](Cc1ccc(Nc2n[nH]c(N)n2)cc1)C(=O)N[C@H](Cc1ccc(Nc2n[nH]c(N)n2)cc1)C(=O)N[C@@H](CC(C)C)C(=O)N[C@@H](CCCCNC(C)C)C(=O)N1CCC[C@H]1C(=O)N[C@H](C)C(N)=O.CC(=O)O` [PRAZARELIX ACETATE] (Ac-[d2Nal][dPhe(4-Cl)][d3Pal]S[Phe(4-NH(5-NH2triazol-3-yl))][X1]L[Lys(iPr)]P[dA]-NH2), the Activity with Rattus norvegicus [1] is 1.39 ng/mL. The Plasma testosterone level in the data set on Rattus norvegicus [2] came out at 0.32 ng/mL. Further, the solubility in data set [3] was found to be 50 mg/mL. Also, the IC50 in data set [4] is listed as 1.4 nM (antagonist); in data set [6], 1.36 nM (antagonist). In addition, the “Ratio IC50” value in data set [5] is reported as 1.03.
